# In ChEMBL document CHEMBL1147383, “Use of alkenylresorcinols from Ononis speciosa as synthetic precursors of compounds with potential biological activity” (J Nat Prod, 1993):
# Active and inactive are the calls of the source. No cut-off for these calls is given here.
# How the values were obtained:
# [1] = test system: Enterococcus faecalis; test: Antibacterial activity against Enterococcus faecalis S-86 at 100 ug/disk after 18 hrs by disk diffusion assay; type: functional; details: read-out: Diameter of inhibition zone
# Procedure, shortened: (§1)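 Disk diffusion. Gram-positive strains were grown in brain-heart agar and incubated at 28°. BHA plates were seeded with 0.1 ml of 8-h cultures. 6-mm paper disks were loaded with 100 or 200 µg of compound. Plates were held at 4° for 1 h for diffusion, then incubated. Growth-inhibition halo diameter (mm) was read at 18 h.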
# [2] = test system: Botrytis cinerea; test: Antifungal activity against Botrytis cinerea CECT 2850 after 18 hrs by disk diffusion assay; type: functional, organism-based
# Procedure, shortened: (§2)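 Botrytis strains were grown on potato agar at 28°. Plates were inoculated with 0.1 ml of 8-h cultures. 6-mm paper disks were impregnated with 100 or 200 µg. Plates were held 1 h at 4° for diffusion, then incubated. Growth-inhibition halo diameter (mm) was read 18 h after incubation.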
# [3] = test system: Bacillus subtilis; test: Antibacterial activity against Bacillus subtilis CECT 397 at 100 ug/disk after 18 hrs by disk diffusion assay; type: functional; procedure, shortened: as §1
# [4] = test system: Alcaligenes faecalis; test: Antibacterial activity against Alcaligenes faecalis after 18 hrs by disk diffusion assay; type: functional, organism-based
# Procedure, shortened: (§3)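 Gram-negative strains were grown in brain-heart agar and incubated at 37°. BHA plates were inoculated with 0.1 ml of 8-h cultures. 6-mm paper disks carried 100 or 200 µg of compound. Plates stood 1 h at 4° to allow diffusion before incubation. The inhibition halo diameter (mm) was measured after 18 h.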
# [5] = test system: Pseudomonas fluorescens; test: Antibacterial activity against Pseudomonas fluorescens N5 after 18 hrs by disk diffusion assay; type: functional, organism-based; procedure, shortened: as §3
# [6] = test system: Bacillus subtilis; test: Antibacterial activity against Bacillus subtilis CECT 397 at 200 ug/disk after 18 hrs by disk diffusion assay; type: functional; procedure, shortened: as §1
# [7] = test system: Enterococcus faecalis; test: Antibacterial activity against Enterococcus faecalis S-86 at 200 ug/disk after 18 hrs by disk diffusion assay; type: functional; details: read-out: Diameter of inhibition zone; procedure, shortened: as §1
# [8] = test system: Saccharomyces cerevisiae; test: Antifungal activity against Saccharomyces cerevisiae S1 after 18 hrs by disk diffusion assay; type: functional, organism-based
# Procedure, shortened: (§4)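 Yeast strains were grown in YEPG at 28°. Plates were seeded with 0.1 ml of 8-h-old cultures. 6-mm paper disks were impregnated with 100 or 200 µg. Diffusion ran 1 h at 4°, followed by incubation. Zone of growth inhibition (diameter, mm) was recorded 18 h after incubation.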
# [9] = test system: Priestia megaterium; test: Antibacterial activity against Bacillus megaterium at 100 ug/disk after 18 hrs by disk diffusion assay; type: functional; procedure, shortened: as §1
# [10] = test system: Niallia circulans; test: Antibacterial activity against Bacillus circulans at 100 ug/disk after 18 hrs by disk diffusion assay; type: functional; details: for zone of inhibition at 100 µg/disc: read-out: Diameter of inhibition zone; procedure, shortened: as §1
# [11] = test system: Bacillus licheniformis; test: Antibacterial activity against Bacillus licheniformis CECT20 at 100 ug/disk after 18 hrs by disk diffusion assay; type: functional; details: read-out: Diameter of inhibition zone; procedure, shortened: as §1
# [12] = test system: Micrococcus luteus; test: Antibacterial activity against Micrococcus lysodeikticus at 200 ug/disk after 18 hrs by disk diffusion assay; type: functional; details: read-out: Diameter of inhibition zone; procedure, shortened: as §1
# [13] = test system: Saccharomyces cerevisiae; test: Antifungal activity against Saccharomyces cerevisiae X-3 after 18 hrs by disk diffusion assay; type: functional, organism-based; procedure, shortened: as §4
# [14] = test system: Proteus; test: Antibacterial activity against Proteus after 18 hrs by disk diffusion assay; type: functional, organism-based; procedure, shortened: as §3
# [15] = test system: Priestia megaterium; test: Antibacterial activity against Bacillus megaterium at 200 ug/disk after 18 hrs by disk diffusion assay; type: functional; procedure, shortened: as §1
# [16] = test system: Pseudomonas reptilivorous; test: Antibacterial activity against Pseudomonas reptilovora after 18 hrs by disk diffusion assay; type: functional, organism-based; procedure, shortened: as §3
# [17] = test system: Escherichia coli; test: Antibacterial activity against Escherichia coli U9 after 18 hrs by disk diffusion assay; type: functional, organism-based; procedure, shortened: as §3
# [18] = test system: Botrytis cinerea; test: Antifungal activity against Botrytis cinerea CECT 2100 after 18 hrs by disk diffusion assay; type: functional, organism-based; procedure, shortened: as §2
# [19] = test system: Staphylococcus aureus; test: Antibacterial activity against Staphylococcus aureus ATCC 8 at 200 ug/disk after 18 hrs by disk diffusion assay; type: functional; details: for zone of inhibition at 200 µg/disc: ATCC 8, 18 h, read-out: Diameter of inhibition zone; procedure, shortened: as §1
# [20] = test system: Bacillus licheniformis; test: Antibacterial activity against Bacillus licheniformis CECT20 at 200 ug/disk after 18 hrs by disk diffusion assay; type: functional; details: read-out: Diameter of inhibition zone; procedure, shortened: as §1
# [21] = test system: Fusarium fujikuroi; test: Antifungal activity against Gibberella fujikuroi IMI 58289 after 18 hrs by disk diffusion assay; type: functional, organism-based
# Procedure, shortened: (§5)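 Filamentous fungi were grown on Sabouraud agar with chloramphenicol at 28°. Plates were inoculated with 0.1 ml of 8-h cultures. 6-mm disks bearing 100 or 200 µg were applied. Plates were kept at 4° for 1 h, then incubated. Inhibition halo diameter (mm) was read at 18 h.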
# [22] = test system: Saccharomyces cerevisiae; test: Antifungal activity against Saccharomyces cerevisiae K-2 after 18 hrs by disk diffusion assay; type: functional, organism-based; procedure, shortened: as §4
# [23] = test system: Aspergillus niger; test: Antifungal activity against Aspergillus niger ATCC 9142 after 18 hrs by disk diffusion assay; type: functional, organism-based; procedure, shortened: as §5
# [24] = test system: Salmonella; test: Antibacterial activity against Salmonella after 18 hrs by disk diffusion assay; type: functional, organism-based; procedure, shortened: as §3
# [25] = test system: Niallia circulans; test: Antibacterial activity against Bacillus circulans at 200 ug/disk after 18 hrs by disk diffusion assay; type: functional; details: read-out: Diameter of inhibition zone; procedure, shortened: as §1
# [26] = read-out: Diameter of inhibition zone
Structure (SMILES),zone of inhibition at 100 µg/disc [1] [mm],Activity [2],Activity [3],Activity [4],Activity [5],zone of inhibition at 200 µg/disc [7] [mm],Activity [8],zone of inhibition at 100 µg/disc [11] [mm],zone of inhibition at 200 µg/disc [12] [mm],Activity [13],Activity [14],Activity [16],Activity [17],Activity [18],zone of inhibition at 200 µg/disc [20] [mm],Activity [21],Activity [22],Activity [23],Activity [24],zone of inhibition at 200 µg/disc [25] [mm],further results
CCCCCC/C=C\CCCCCCCc1cc(O)cc(O)c1C(=O)O,16,inactive,inactive,inactive,inactive,30,inactive,15,7,inactive,inactive,inactive,inactive,inactive,15,inactive,inactive,inactive,inactive,7,Activity [6]: inactive; Activity [9]: inactive; Activity [10]: inactive; Activity [15]: inactive; zone of inhibition at 200 µg/disc [19]: 7 mm
CCCCC[C@H](/C=C\CCCCCCCc1cc(O)cc(O)c1C(=O)O)OC(C)=O,13,inactive,–,inactive,inactive,15,inactive,18,13,inactive,inactive,inactive,inactive,inactive,22,inactive,inactive,inactive,inactive,9,"zone of inhibition at 100 µg/disc [3, 26]: 7 mm; zone of inhibition at 200 µg/disc [6, 26]: 8 mm; zone of inhibition at 100 µg/disc [9, 26]: 7 mm; zone of inhibition at 100 µg/disc [10]: 8 mm; zone of inhibition at 200 µg/disc [15, 26]: 7 mm; zone of inhibition at 200 µg/disc [19]: 7 mm"
CCCCC[C@H](/C=C\CCCCCCCc1cc(O)cc(O)c1)OC(C)=O,7,inactive,inactive,inactive,inactive,6,inactive,7,7,inactive,inactive,inactive,inactive,inactive,9,inactive,inactive,inactive,inactive,7,Activity [6]: inactive; Activity [9]: inactive; zone of inhibition at 100 µg/disc [10]: 7 mm; Activity [15]: inactive; Activity [19]: inactive
